Molecules are shown by their SMILES. Calls of active or inactive are those of the source.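 Rule for the calls: active = current rise at least 3 SD above the untreated control mean in each of two repeat wells; inactive = the rest.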

Chain of Potassium voltage-gated channel subfamily KQT member 1 (Homo sapiens) (P51787 whole entry, looked up): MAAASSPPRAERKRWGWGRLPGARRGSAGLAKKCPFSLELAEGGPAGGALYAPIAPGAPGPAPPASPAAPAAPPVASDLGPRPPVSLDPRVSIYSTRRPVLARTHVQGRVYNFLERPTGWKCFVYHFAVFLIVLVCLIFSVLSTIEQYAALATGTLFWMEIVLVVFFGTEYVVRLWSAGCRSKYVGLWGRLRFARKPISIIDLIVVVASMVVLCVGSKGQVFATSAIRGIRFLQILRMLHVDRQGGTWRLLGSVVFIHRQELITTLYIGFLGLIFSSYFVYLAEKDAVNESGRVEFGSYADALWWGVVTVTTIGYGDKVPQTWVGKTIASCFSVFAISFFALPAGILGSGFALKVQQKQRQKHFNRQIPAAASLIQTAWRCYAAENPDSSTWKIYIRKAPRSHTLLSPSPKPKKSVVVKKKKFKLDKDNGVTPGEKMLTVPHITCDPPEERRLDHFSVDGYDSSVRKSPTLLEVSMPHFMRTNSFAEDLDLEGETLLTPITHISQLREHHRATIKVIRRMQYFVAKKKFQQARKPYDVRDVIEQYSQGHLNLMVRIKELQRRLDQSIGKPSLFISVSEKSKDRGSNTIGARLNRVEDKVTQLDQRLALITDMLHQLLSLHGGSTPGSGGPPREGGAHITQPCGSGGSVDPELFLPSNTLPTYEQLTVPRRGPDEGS

This assay deals with Potassium voltage-gated channel subfamily KQT member 1 (Homo sapiens) (UniProt P51787). In words: KCNQ1 channel current potentiators, confirmation, orthogonal assay for KCNQ1 potentiator project, IonWorks patch clamp, KCNQ1-CHO cells (AID 493184). The settings on record: automated patch clamp current, at 10 µM. The gist of the method:
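Material: KCNQ1-expressing CHO cells; doses: 10 µM final, single point; probe or stimulus: voltage step from -90 mV holding to +40 mV, 2,000 ms; signal: automated voltage clamp, amphotericin B perforated patch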
Take `CCCc1cc(=O)n2[nH]cc(-c3ccc(Cl)cc3)c2n1`: the outcome was inactive.
For the compound `CC(C)(C)CC(C)(C)NCC(O)COCCOc1ccc(Br)cc1` (stereo not drawn), the result was inactive.
For the compound `Cc1sc(-n2c(C)cc(/C=N/n3cnnc3)c2C)c(C#N)c1C`, the result was inactive.
Turning to `COC(=O)[C@@H]1CCCN1C(=O)CCc1nnc(CCC2CCCCC2)o1`, the outcome was inactive.
As to `COC(=O)C1SCC2C(=O)N(Cc3ccc(F)cc3)CC(=O)N21` (stereo not drawn), the outcome was inactive.
As for `COc1cccc(OCC(=O)NNC(=O)C(=O)Nc2ccc(OC)cc2OC)c1`, the result was inactive.
Take `CCOC(=O)c1c(NC(=S)NCc2ccccc2)sc2c1CCN(C(=O)OCC)C2`: the outcome was inactive.
Regarding `O=C(NC1CCCC1)C(c1cccnc1)N(C(=O)c1csnn1)C1CC1` (stereo not drawn), the result was inactive.
For the compound `c1ccc(-n2cnc3cc(NCc4cccs4)ccc32)cc1`, the outcome was inactive.
Turning to `Cc1ccc(NC(=O)CCS(=O)(=O)c2cccc3nonc23)c(Br)c1`, the result was inactive.
Consider `CCOc1ccc(-c2c(=O)n(O)c3ccccc3[n+]2[O-])cc1`, for which the result was inactive.
On to `COc1ccc(NC(=O)C(=O)NNC(=O)c2ccc(Cl)cc2Cl)cc1`, for which the outcome was inactive.
As to `O=[N+]([O-])c1ccc(/C=C/C2=NN(c3ccccc3)C(c3ccco3)C2)o1` (stereo not drawn), the outcome was inactive.
For the compound `Cc1cccc(OCC(=O)O/N=C(\N)c2ccc(Cl)cc2)c1`, the outcome was inactive.
On to `NNC(=O)c1sccc1OCc1ccc(Cl)cc1Cl`, for which the outcome was inactive.
`Cc1nc2c(c3c1[nH]c1ccccc13)C(=O)CC(C)(C)C2`: the result was inactive.
As to `CS(=O)(=O)c1ccc(C(=O)OCc2nnc(-c3ccc(Cl)cc3)o2)cc1[N+](=O)[O-]`, the outcome was inactive.
In the case of `O=c1c2cccnc2n(-c2ccccc2)n1Cc1ccc(Cl)cc1`, the outcome was inactive.

For the origin of these results see PubChem BioAssay.
